# Results from ChEMBL document CHEMBL1145833, “Studies on the synthesis and biological properties of non-carrier-added [(125)I and (131)I]-labeled arylalkylidenebisphosphonates: potent bone-seekers for diagnosis and therapy of malignant osseous lesions” (J Med Chem, 2003).
# Tests used:
# Details in all cases: in vivo
# [1] = organism: Mus musculus; experiment: Distribution of compound in lungs tissue of mice after 24 hr injection time was determined; format: ADME, organism-based, Lung
# In short: (§1)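 Healthy athymic nude mice (balb/c nu/nu, 20–25 g, both sexes) received 50–400 KBq radioiodinated bisphosphonate in 100 µL phosphate buffer pH 6–7 by tail-vein injection. Three animals were sacrificed per time point. Tissues were excised, weighed and gamma-counted. Values are % injected dose per gram tissue, mean ± 1 SD, n = 3.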
# [2] = organism: Mus musculus; experiment: Distribution of compound in skull tissue of mice after 24 hr injection time was determined; format: ADME, organism-based; in short: as §1
# [3] = organism: Mus musculus; experiment: Distribution of compound in kidneys tissue of mice after 24 hr injection time was determined; format: ADME, organism-based, Kidney; in short: as §1
# [4] = organism: Mus musculus; experiment: Distribution of compound in liver tissue of mice after 24 hr injection time was determined; format: ADME, organism-based; in short: as §1
# [5] = organism: Mus musculus; experiment: Distribution of compound in heart tissue of mice after 24 hr injection time was determined; format: ADME, organism-based; in short: as §1
# [6] = organism: Mus musculus; experiment: Distribution of compound in intestine tissue of mice after 24 hr injection time was determined; format: ADME, organism-based; in short: as §1
# [7] = organism: Mus musculus; experiment: Distribution of compound in spleen tissue of mice after 24 hr injection time was determined; format: ADME, organism-based; in short: as §1
# [8] = organism: Mus musculus; experiment: Distribution of compound in stomach tissue of mice after 24 hr injection time was determined; format: ADME, organism-based; in short: as §1
# [9] = organism: Mus musculus; experiment: Distribution of compound in thyroid tissue of mice after 24 h injection time was determined; format: ADME, organism-based, Thyroid gland
# In short: (§2)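 Healthy athymic nude balb/c nu/nu mice (20–25 g) received 50–400 KBq radioiodinated bisphosphonate in 100 μL phosphate buffer, pH 6–7, by tail-vein injection. Three animals were sacrificed per time point. Thyroid-containing tissue was excised, weighed and gamma-counted. Values are % of injected dose, mean ± 1 SD of three mice.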
# [10] = organism: Mus musculus; experiment: Distribution of compound in blood tissue of mice after 24 hr injection time was determined; format: ADME, organism-based; in short: as §1
# [11] = organism: Mus musculus; experiment: Distribution of compound in femur tissue of mice after 24 hr injection time was determined; format: ADME, organism-based; in short: as §1
# [12] = organism: Mus musculus; experiment: Distribution of compound in liver tissue of mice after 5 hr injection time was determined; format: ADME, organism-based; in short: as §1
# [13] = organism: Rattus norvegicus; experiment: Distribution of compound in liver tissue of rats after 24 hr injection time was determined; format: ADME, organism-based
# In short: (§3)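 Healthy congenitally athymic nude rats (Han rnu/rnu Rowett, 60 g, both sexes) received 0.4 MBq radioiodinated bisphosphonate in 200 µL phosphate buffer pH 7 via tail vein. Three rats were sacrificed 24 h post-injection. Excised organs were weighed and gamma-counted. Values are % injected dose per gram tissue, mean ± 1 SD of three rats.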
# [14] = organism: Rattus norvegicus; experiment: Distribution of compound in lung tissue of rats after 24 hr injection time was determined; format: ADME, organism-based; in short: as §3
# [15] = organism: Mus musculus; experiment: Distribution of compound in lungs tissue of mice after 0.5 h injection time was determined; format: ADME, organism-based, Lung; in short: as §1
# [16] = organism: Mus musculus; experiment: Distribution of compound in lungs tissue of mice after 2 hr injection time was determined; format: ADME, organism-based, Lung; in short: as §1
# [17] = organism: Mus musculus; experiment: Distribution of compound in lungs tissue of mice after 5 hr injection time was determined; format: ADME, organism-based, Lung; in short: as §1
# [18] = organism: Mus musculus; experiment: Distribution of compound in skull tissue of mice after 0.5 hr injection time was determined; format: ADME, organism-based; in short: as §1
# [19] = organism: Mus musculus; experiment: Distribution of compound in skull tissue of mice after 2 hr injection time was determined; format: ADME, organism-based; in short: as §1
# [20] = organism: Mus musculus; experiment: Distribution of compound in skull tissue of mice after 5 h injection time was determined; format: ADME, organism-based; in short: as §1
# [21] = organism: Rattus norvegicus; experiment: Distribution of compound in skull tissue of rats after 24 hr injection time was determined; format: ADME, organism-based; in short: as §3
# [22] = organism: Mus musculus; experiment: Distribution of compound in spleen tissue of mice after 0.5 hr injection time was determined; format: ADME, organism-based; in short: as §1
# [23] = organism: Mus musculus; experiment: Distribution of compound in kidneys tissue of mice after 0.5 hr injection time was determined; format: ADME, organism-based, Kidney; in short: as §1
# [24] = organism: Mus musculus; experiment: Distribution of compound in kidneys tissue of mice after 2 hr injection time was determined; format: ADME, organism-based, Kidney; in short: as §1
# [25] = organism: Mus musculus; experiment: Distribution of compound in kidneys tissue of mice after 5 hr injection time was determined; format: ADME, organism-based, Kidney; in short: as §1
# [26] = organism: Mus musculus; experiment: Distribution of compound in liver tissue of mice after 0.5 hr injection time was determined; format: ADME, organism-based; in short: as §1
# [27] = organism: Mus musculus; experiment: Distribution of compound in heart tissue of mice after 2 hr injection time was determined; format: ADME, organism-based; in short: as §1
# [28] = organism: Mus musculus; experiment: Distribution of compound in heart tissue of mice after 5 hr injection time was determined; format: ADME, organism-based; in short: as §1
# [29] = organism: Rattus norvegicus; experiment: Distribution of compound in heart tissue of rats after 24 hr injection time was determined; format: ADME, organism-based; in short: as §3
# [30] = organism: Mus musculus; experiment: Distribution of compound in intestine tissue of mice after 0.5 hr injection time was determined; format: ADME, organism-based; in short: as §1
# [31] = organism: Mus musculus; experiment: Distribution of compound in intestine tissue of mice after 2 hr injection time was determined; format: ADME, organism-based; in short: as §1
# [32] = organism: Mus musculus; experiment: Distribution of compound in intestine tissue of mice after 5 hr injection time was determined; format: ADME, organism-based; in short: as §1
# [33] = organism: Rattus norvegicus; experiment: Distribution of compound in intestine tissue of rats after 24 hr injection time was determined; format: ADME, organism-based; in short: as §3
# [34] = organism: Rattus norvegicus; experiment: Distribution of compound in kidney tissue of rats after 24 hr injection time was determined; format: ADME, organism-based; in short: as §3
# [35] = organism: Mus musculus; experiment: Distribution of compound in spleen tissue of mice after 2 hr injection time was determined; format: ADME, organism-based; in short: as §1
# [36] = organism: Mus musculus; experiment: Distribution of compound in spleen tissue of mice after 5 h injection time was determined; format: ADME, organism-based; in short: as §1
# [37] = organism: Rattus norvegicus; experiment: Distribution of compound in spleen tissue of rats after 24 hr injection time was determined; format: ADME, organism-based; in short: as §3
# [38] = organism: Mus musculus; experiment: Distribution of compound in stomach tissue of mice after 0.5 hr injection time was determined; format: ADME, organism-based; in short: as §1
# [39] = organism: Mus musculus; experiment: Distribution of compound in stomach tissue of mice after 2 hr injection time was determined; format: ADME, organism-based; in short: as §1
# [40] = organism: Mus musculus; experiment: Distribution of compound in stomach tissue of mice after 5 hr injection time was determined; format: ADME, organism-based; in short: as §1
# [41] = organism: Rattus norvegicus; experiment: Distribution of compound in stomach tissue of rats after 24 hr injection time was determined; format: ADME, organism-based; in short: as §3
# [42] = organism: Mus musculus; experiment: Distribution of compound in thyroid tissue of mice after 0.5 hr injection time was determined; format: ADME, organism-based, Thyroid gland; in short: as §2
# [43] = organism: Mus musculus; experiment: Distribution of compound in thyroid tissue of mice after 2 hr injection time was determined; format: ADME, organism-based, Thyroid gland; in short: as §2
# [44] = organism: Mus musculus; experiment: Distribution of compound in thyroid tissue of mice after 5 h injection time was determined; format: ADME, organism-based, Thyroid gland; in short: as §2
# [45] = organism: Rattus norvegicus; experiment: Distribution of compound in thyroid tissue of rats after 24 hr injection time was determined; format: ADME, organism-based, Thyroid gland
# In short: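 Healthy congenitally athymic nude rats (Han rnu/rnu Rowett, 60 g) received 0.4 MBq radioiodinated bisphosphonate in 200 μL phosphate buffer, pH 7, by tail-vein injection. Three rats were sacrificed 24 h after injection. Thyroid-containing tissue was excised, weighed and gamma-counted. Values are % of injected dose, mean ± 1 SD of three rats.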
# [46] = organism: Mus musculus; experiment: Distribution of compound in blood tissue of mice after 0.5 hr injection time was determined; format: ADME, organism-based; in short: as §1
# [47] = organism: Mus musculus; experiment: Distribution of compound in blood tissue of mice after 2 hr injection time was determined; format: ADME, organism-based; in short: as §1
# [48] = organism: Mus musculus; experiment: Distribution of compound in blood tissue of mice after 5 h injection time was determined; format: ADME, organism-based; in short: as §1
# [49] = organism: Rattus norvegicus; experiment: Distribution of compound in blood tissue of rats after 24 hr injection time was determined; format: ADME, organism-based; in short: as §3
# [50] = organism: Mus musculus; experiment: Distribution of compound in femur tissue of mice after 0.5 hr injection time was determined; format: ADME, organism-based; in short: as §1
# [51] = organism: Mus musculus; experiment: Distribution of compound in femur tissue of mice after 2 hr injection time was determined; format: ADME, organism-based; in short: as §1
# [52] = organism: Mus musculus; experiment: Distribution of compound in femur tissue of mice after 5 hr injection time was determined; format: ADME, organism-based; in short: as §1
# [53] = organism: Rattus norvegicus; experiment: Distribution of compound in femur tissue of rats after 24 h injection time was determined; format: ADME, organism-based; in short: as §3
# [54] = organism: Mus musculus; experiment: Distribution of compound in heart tissue of mice after 0.5 hr injection time was determined; format: ADME, organism-based; in short: as §1
# [55] = organism: Mus musculus; experiment: Distribution of compound in liver tissue of mice after 2 h injection time was determined; format: ADME, organism-based; in short: as §1
compound,measurement,setting,value
O=P(O)(O)C(CCc1cccc(I)c1)P(=O)(O)O,Injected,[1],0.21%
same,Injected,[2],10.36%
same,Injected,[3],0.85%
same,Injected,[4],0.35%
same,Injected,[5],0.06%
same,Injected,[6],0.05%
same,Injected,[7],0.17%
same,Injected,[8],0.04%
same,Injected,[9],0.02%
same,Injected,[10],0.02%
same,Injected,[11],8.84%
O=P(O)(O)C(O)(Cc1cccc(I)c1)P(=O)(O)O,Injected,[12],2.51%
same,Injected,[13],0.18%
same,Injected,[14],0.05%
same,Injected,[15],5.41%
same,Injected,[16],1.2%
same,Injected,[1],0.54%
same,Injected,[17],0.61%
same,Injected,[18],24.61%
same,Injected,[19],26.49%
same,Injected,[2],21.34%
same,Injected,[20],19.14%
same,Injected,[21],5.84%
same,Injected,[22],2.02%
same,Injected,[23],18.64%
same,Injected,[24],13.3%
same,Injected,[3],5.16%
same,Injected,[25],7.17%
same,Injected,[26],3.88%
same,Injected,[4],2.27%
same,Injected,[27],0.82%
same,Injected,[5],0.18%
same,Injected,[28],0.4%
same,Injected,[29],0.04%
same,Injected,[30],1.07%
same,Injected,[31],1%
same,Injected,[6],0.16%
same,Injected,[32],0.45%
same,Injected,[33],0.03%
same,Injected,[34],0.36%
same,Injected,[35],0.77%
same,Injected,[7],0.49%
same,Injected,[36],0.47%
same,Injected,[37],0.09%
same,Injected,[38],3.22%
same,Injected,[39],1.79%
same,Injected,[8],0.13%
same,Injected,[40],0.38%
same,Injected,[41],0.05%
same,Injected,[42],0.51%
same,Injected,[43],0.19%
same,Injected,[9],0.06%
same,Injected,[44],0.49%
same,Injected,[45],0.02%
same,Injected,[46],15.92%
same,Injected,[47],1.36%
same,Injected,[10],0.09%
same,Injected,[48],0.82%
same,Injected,[49],0.01%
same,Injected,[50],45.03%
same,Injected,[51],45.54%
same,Injected,[11],37.79%
same,Injected,[52],30.3%
same,Injected,[53],16.44%
same,Injected,[54],3.35%
same,Injected,[55],3.36%
